Assay results published in ChEMBL document CHEMBL2331506, “Design, synthesis, antiviral and cytostatic evaluation of novel isoxazolidine nucleotide analogues with a carbamoyl linker” (Bioorg Med Chem, 2013).
Calls of active or inactive are those of the source. The rule behind the calls is not given here.

Experiments:
HeLa [1] = assay: Cytostatic activity against human HeLa cells assessed as inhibition of cell proliferation after 72 hrs by Coulter counter analysis; assay type: functional, cell-based
In short: (§1)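 Each well received (5–7.5) × 10^4 tumor cells plus compound. L1210 cells grew 48 h and CEM and HeLa cells grew 72 h, at 37 °C in humidified CO2. Cells were then counted electronically, and IC50 was taken as the concentration inhibiting proliferation by 50%.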

CCRF-CEM = assay: Cytostatic activity against human CEM cells assessed as inhibition of cell proliferation after 72 hrs by Coulter counter analysis; assay type: functional, cell-based; in short: as §1
L1210 = assay: Cytostatic activity against mouse L1210 cells assessed as inhibition of cell proliferation after 48 hrs by Coulter counter analysis; assay type: functional, cell-based; details: L1210, 48 h; in short: as §1
MDCK = assay: Cytotoxicity against dog MDCK cells assessed as alteration of cell morphology up to 100 uM by microscopic analysis; assay type: cell-based, Canis lupus familiaris
In short: (§2)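 Uninfected host-cell cultures were exposed to compound and examined by microscopy. Cytotoxicity was expressed as the minimum cytotoxic concentration (MCC) causing a microscopically detectable alteration of normal cell morphology.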

[2] = Cytotoxicity against cat CRFK cells assessed as alteration of cell morphology up to 100 uM by microscopic analysis; assay type: cell-based, Felis catus; in short: as §2
Vero = assay: Cytotoxicity against african green monkey Vero cells assessed as alteration of cell morphology up to 100 uM by microscopic analysis; assay type: cell-based; details: chlorocebus sabaeus; in short: as §2
HeLa [3] = assay: Cytotoxicity against human HeLa cells assessed as alteration of cell morphology up to 100 uM by microscopic analysis; assay type: cell-based; in short: as §2
HEL = assay: Cytotoxicity against human HEL cells assessed as alteration of cell morphology up to 100 uM by microscopic analysis; assay type: cell-based; in short: as §2
[4] = tested on: Human immunodeficiency virus 2; assay: Antiviral activity against Human immunodeficiency virus 2 ROD infected in human CEM cells assessed as reduction of virus-induced giant cell formation at 250 uM after 4 to 5 days; assay type: functional, organism-based; details: CCRF-CEM
In short: (§3)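 CEM cells at 3 × 10^5 cells/mL were infected with HIV at 100 CCID50 per mL in the presence of compound dilutions. They were held 4–5 days at 37 °C in humidified CO2. Syncytium (giant cell) formation was scored microscopically, and EC50 was taken as the concentration inhibiting giant cell formation by 50%.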

[5] = tested on: Human immunodeficiency virus 1; assay: Antiviral activity against Human immunodeficiency virus 1 3B infected in human CEM cells assessed as reduction of virus-induced giant cell formation at 250 uM after 4 to 5 days; assay type: functional, organism-based; details: CCRF-CEM; in short: as §3
Feline coronavirus = assay: Antiviral activity against Feline coronavirus infected in cat CRFK cells assessed as reduction of virus-induced cytopathogenicity at 250 uM; assay type: functional, organism-based
Felid alphaherpesvirus 1 = assay: Antiviral activity against Feline herpes virus infected in cat CRFK cells assessed as reduction of virus-induced cytopathogenicity at 250 uM; assay type: functional, organism-based
Influenza B virus = assay: Antiviral activity against Influenza B virus infected in dog MDCK cells assessed as reduction of virus-induced cytopathogenicity at 250 uM; assay type: functional, organism-based
In short: (§4)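 Confluent cell monolayers were infected with 100 CCID50 of virus while exposed to varying compound concentrations. Cytopathicity was scored once it was complete in untreated infected controls. EC50 was taken as the concentration that reduced virus-induced cytopathogenicity by 50%.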

Influenza A virus [6] = assay: Antiviral activity against Influenza A virus H3N2 infected in dog MDCK cells assessed as reduction of virus-induced cytopathogenicity at 250 uM; assay type: functional, organism-based; in short: as §4
Influenza A virus [7] = assay: Antiviral activity against Influenza A virus H1N1 infected in dog MDCK cells assessed as reduction of virus-induced cytopathogenicity at 250 uM; assay type: functional, organism-based; in short: as §4
Punta Toro virus = assay: Antiviral activity against Punta Toro virus infected in african green monkey Vero cells assessed as reduction of virus-induced cytopathogenicity at 250 uM; assay type: functional, organism-based
In short: (§5)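 Confluent monolayers (HEL fibroblasts, Vero, or HeLa cells as listed) were infected with 100 CCID50 of virus in the presence of varying compound concentrations. Virus-induced cytopathicity or plaque formation was scored once cytopathicity was complete in untreated infected controls. EC50 was taken as the concentration reducing cytopathogenicity or plaque formation by 50%.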

Sindbis virus = assay: Antiviral activity against Sindbis virus infected in african green monkey Vero cells assessed as reduction of virus-induced cytopathogenicity at 250 uM; assay type: functional, organism-based; in short: as §5
Coxsackievirus B4 = assay: Antiviral activity against Coxsackievirus B4 infected in african green monkey Vero cells assessed as reduction of virus-induced cytopathogenicity at 250 uM; assay type: functional, organism-based; in short: as §5
[8] = tested on: Mammalian orthoreovirus 1; assay: Antiviral activity against Reovirus 1 infected in african green monkey Vero cells assessed as reduction of virus-induced cytopathogenicity at 250 uM; assay type: functional, organism-based; in short: as §5
Human respirovirus 3 = assay: Antiviral activity against Parainfluenza virus 3 infected in african green monkey Vero cells assessed as reduction of virus-induced cytopathogenicity at 250 uM; assay type: functional, organism-based; in short: as §5
[9] = tested on: Respiratory syncytial virus; assay: Antiviral activity against Respiratory syncytial virus long infected in human HeLa cells assessed as reduction of virus-induced cytopathogenicity at 250 uM; assay type: functional, organism-based; in short: as §5
[10] = tested on: Vesicular stomatitis virus; assay: Antiviral activity against Vesicular stomatitis virus infected in human HeLa cells assessed as reduction of virus-induced cytopathogenicity at 250 uM; assay type: functional, organism-based; in short: as §4
Human alphaherpesvirus 1 [11] = assay: Antiviral activity against thymidine kinase-deficient, ACV-resistant Herpes simplex virus 1 KOS infected in human HEL cells assessed as reduction of virus-induced cytopathogenicity at 250 uM; assay type: functional, organism-based; in short: as §4
[12] = tested on: Vesicular stomatitis virus; assay: Antiviral activity against Vesicular stomatitis virus infected in human HEL cells assessed as reduction of virus-induced cytopathogenicity at 250 uM; assay type: functional, organism-based; in short: as §4
Human alphaherpesvirus 2 = assay: Antiviral activity against Herpes simplex virus 2 G infected in human HEL cells assessed as reduction of virus-induced cytopathogenicity at 250 uM; assay type: functional, organism-based; details: strain G; in short: as §5
Human alphaherpesvirus 1 [13] = assay: Antiviral activity against Herpes simplex virus 1 KOS infected in human HEL cells assessed as reduction of virus-induced cytopathogenicity at 250 uM; assay type: functional, organism-based; in short: as §5

## CCOP(=O)(OCC)[C@H]1C[C@H](C(=O)Nc2ccc(C(C)=O)cc2)ON1C (mixture of isomers)
HeLa [1]
  IC50: > 250 µM
CCRF-CEM
  IC50: > 250 µM
L1210
  IC50: > 250 µM
MDCK
  Activity: Non-toxic
[2]
  Activity: Non-toxic
Vero
  Activity: Non-toxic
HeLa [3]
  Activity: Non-toxic
HEL
  Activity: Non-toxic
[4]
  inhibition: inactive
[5]
  inhibition: inactive
Feline coronavirus
  inhibition: inactive
Felid alphaherpesvirus 1
  inhibition: inactive
Influenza B virus
  inhibition: inactive
Influenza A virus [6]
  inhibition: inactive
Influenza A virus [7]
  inhibition: inactive
Punta Toro virus
  inhibition: inactive
Sindbis virus
  inhibition: inactive
Coxsackievirus B4
  inhibition: inactive
[8]
  inhibition: inactive
Human respirovirus 3
  inhibition: inactive
[9]
  inhibition: inactive
[10]
  inhibition: inactive
Human alphaherpesvirus 1 [11]
  inhibition: inactive
[12]
  inhibition: inactive
Human alphaherpesvirus 2
  inhibition: inactive
Human alphaherpesvirus 1 [13]
  inhibition: inactive

## CCOP(=O)(OCC)[C@H]1C[C@H](C(=O)Nc2ccc(F)cc2)ON1C (racemic)
MDCK
  Activity: Non-toxic
[2]
  Activity: Non-toxic
Vero
  Activity: Non-toxic
HeLa [3]
  Activity: Non-toxic
HEL
  Activity: Non-toxic
[4]
  inhibition: inactive
[5]
  inhibition: inactive
Feline coronavirus
  inhibition: inactive
Felid alphaherpesvirus 1
  inhibition: inactive
Influenza B virus
  inhibition: inactive
Influenza A virus [6]
  inhibition: inactive
Influenza A virus [7]
  inhibition: inactive
Punta Toro virus
  inhibition: inactive
Sindbis virus
  inhibition: inactive
Coxsackievirus B4
  inhibition: inactive
[8]
  inhibition: inactive
Human respirovirus 3
  inhibition: inactive
[9]
  inhibition: inactive
[10]
  inhibition: inactive
Human alphaherpesvirus 1 [11]
  inhibition: inactive
[12]
  inhibition: inactive
Human alphaherpesvirus 2
  inhibition: inactive
Human alphaherpesvirus 1 [13]
  inhibition: inactive

## CCOP(=O)(OCC)[C@@H]1C[C@H](C(=O)Nc2ccc([N+](=O)[O-])cc2)ON1C (racemic)
MDCK
  Activity: Non-toxic
[2]
  Activity: Non-toxic
Vero
  Activity: Non-toxic
HeLa [3]
  Activity: Non-toxic
HEL
  Activity: Non-toxic
[4]
  inhibition: inactive
[5]
  inhibition: inactive
Feline coronavirus
  inhibition: inactive
Felid alphaherpesvirus 1
  inhibition: inactive
Influenza B virus
  inhibition: inactive
Influenza A virus [6]
  inhibition: inactive
Influenza A virus [7]
  inhibition: inactive
Punta Toro virus
  inhibition: inactive
Sindbis virus
  inhibition: inactive
Coxsackievirus B4
  inhibition: inactive
[8]
  inhibition: inactive
Human respirovirus 3
  inhibition: inactive
[9]
  inhibition: inactive
[10]
  inhibition: inactive
Human alphaherpesvirus 1 [11]
  inhibition: inactive
[12]
  inhibition: inactive
Human alphaherpesvirus 2
  inhibition: inactive
Human alphaherpesvirus 1 [13]
  inhibition: inactive

## CCOP(=O)(OCC)[C@H]1C[C@H](C(=O)Nc2ccc(C)cc2)ON1C (relative stereo)
MDCK
  Activity: Non-toxic
[2]
  Activity: Non-toxic
Vero
  Activity: Non-toxic
HeLa [3]
  Activity: Non-toxic
HEL
  Activity: Non-toxic
[4]
  inhibition: inactive
[5]
  inhibition: inactive
Feline coronavirus
  inhibition: inactive
Felid alphaherpesvirus 1
  inhibition: inactive
Influenza B virus
  inhibition: inactive
Influenza A virus [6]
  inhibition: inactive
Influenza A virus [7]
  inhibition: inactive
Punta Toro virus
  inhibition: inactive
Sindbis virus
  inhibition: inactive
Coxsackievirus B4
  inhibition: inactive
[8]
  inhibition: inactive
Human respirovirus 3
  inhibition: inactive
[9]
  inhibition: inactive
[10]
  inhibition: inactive
Human alphaherpesvirus 1 [11]
  inhibition: inactive
[12]
  inhibition: inactive
Human alphaherpesvirus 2
  inhibition: inactive
Human alphaherpesvirus 1 [13]
  inhibition: inactive
